Calls of active or inactive are those of the source.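 How the source made its calls, unless noted: active means inhibition at or above 50% relative to wild type and mutant plate controls; inactive means inhibition below 50%.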
What was measured:
[1] = inhibitors of TNFa-induced NFkB p65 translocation, primary screen, imaging, HUVEC, MLSMR starter and 10KST1 sets (AID 438;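 active means inhibition above 20% together with a positive visual image hit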;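 further: compound added about 3h40 before a 20 min TNFalpha stimulation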;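 on inhibition: signal is the nuclear over cytoplasmic p65 intensity ratio per well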); details: HUVEC TNFa-induced p65 nuclear translocation; cell count: measured here: nuclei count (cytotoxicity indicator), at 2.08 µM; inhibition: at 2 µM, stronger effect = higher value, 0% TNFa-plus-vehicle, 100% no-TNFa wells
[2] = endothelial E-selectin expression blockers – imaging, HUVEC, immunofluorescence, MLSMR starter and 10KST1 sets, primary screen (AID 487;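 active means visually confirmed hit in the image check and inhibition above 20%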;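 on inhibition: signal is fraction of cell area covered by stained E-selectin grains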;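 on nuclei count: 100% = median nuclei count of all wells on the same plate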); details: HUVEC TNFalpha-induced E-selectin immunofluorescence imaging, at 2 µM; inhibition: stronger effect = higher value; nuclei count: measured here: cell number, toxicity
[3] = Primary imaging screen for DUSP6 inhibitors that restore phospho-Erk in transfected HeLa cells, chemical complementation (AID 609;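 active means compounds giving at least 50% inhibition in the cell-based MKP-3 phosphatase rescue imaging test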;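 on inhibition: phospho-Erk level distribution per well compared with pooled transfected vehicle control wells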); details: HeLa MKP-3 transfected, phospho-Erk imaging KS statistic, at 10 µM, cells stimulated with TPA for 15 min
[4] = target: Dual specificity protein phosphatase 6 (Homo sapiens) (UniProt Q16828); experiment: as above; details: HeLa MKP-3 transfected, phospho-Erk imaging KS statistic; at 10 µM; stronger effect = higher value; cells stimulated with TPA for 15 min
Chain of Dual specificity protein phosphatase 6 (Homo sapiens) (Q16828 whole entry, looked up): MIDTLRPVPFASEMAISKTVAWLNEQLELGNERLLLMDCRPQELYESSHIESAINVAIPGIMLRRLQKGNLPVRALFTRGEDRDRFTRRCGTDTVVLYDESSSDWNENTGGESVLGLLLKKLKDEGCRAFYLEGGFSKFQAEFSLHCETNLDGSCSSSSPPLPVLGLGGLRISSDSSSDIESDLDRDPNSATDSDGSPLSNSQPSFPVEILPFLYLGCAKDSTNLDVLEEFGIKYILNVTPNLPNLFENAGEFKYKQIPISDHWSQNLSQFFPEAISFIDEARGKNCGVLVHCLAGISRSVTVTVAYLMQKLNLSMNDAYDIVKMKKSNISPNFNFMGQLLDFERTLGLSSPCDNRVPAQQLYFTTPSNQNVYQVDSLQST

[5] = target: Voltage-gated potassium channel subunit beta-2 (Rattus norvegicus) (UniProt P62483); experiment: inhibitors of rat Kvbeta2 reductase activity – biochemical, NADPH fluorescence, primary screen (AID 622;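 active means fluorescence slope higher than the sample average by over 3 SD, cut at about -0.22 in these data, passing the limit was not always enough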;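 further: slope of raw intensity against log time taken from 70 to 1610 s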); details: recombinant KvBeta, 4-cyanobenzaldehyde reduction, at 10 µM, stronger effect = higher value
Chain of Voltage-gated potassium channel subunit beta-2 (Rattus norvegicus) (P62483 whole entry, looked up): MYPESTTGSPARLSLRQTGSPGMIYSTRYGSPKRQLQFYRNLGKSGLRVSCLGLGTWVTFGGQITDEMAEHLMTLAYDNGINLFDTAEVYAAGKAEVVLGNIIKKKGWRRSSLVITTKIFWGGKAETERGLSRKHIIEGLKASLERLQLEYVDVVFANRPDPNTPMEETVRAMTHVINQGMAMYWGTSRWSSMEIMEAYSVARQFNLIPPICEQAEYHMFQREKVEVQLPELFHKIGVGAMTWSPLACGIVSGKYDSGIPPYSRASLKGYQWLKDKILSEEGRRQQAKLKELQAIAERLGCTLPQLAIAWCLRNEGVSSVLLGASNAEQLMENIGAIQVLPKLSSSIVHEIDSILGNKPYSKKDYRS

[6] = target: Voltage-gated potassium channel subunit beta-2 (Rattus norvegicus) (UniProt P62483); experiment: enhancers of rat Kvbeta2 NADPH turnover – biochemical, NADPH fluorescence, primary screen (AID 623;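 active means NADPH fluorescence slope more negative than the mean of all samples by about 3 SD, 99.7% confidence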;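 further: fluorescence intensity change per second fitted from 20 to 320 s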); details: Recombinant KvBeta, NADPH fluorescence decrease slope, 10 min; at 10 µM; stronger effect = lower value
[7] = target: Alpha-2C adrenergic receptor (Homo sapiens) (UniProt P18825); experiment: compounds altering alpha2C-coupled GIRK flux – cell-based, HEK293 alpha2C/GIRK1/2, thallium flux, primary screen (AID 624;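 active means fluorescence slope after compound addition differing from the mean of all screened samples at 99.7% confidence, in either direction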;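 further: slope of fluorescence ratio to pre-addition baseline per second over 15 to 24 s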); details: thallium flux BTC fluorescence, at 10 µM, actives lie on both sides
Chain of Alpha-2C adrenergic receptor (Homo sapiens) (P18825 whole entry, looked up): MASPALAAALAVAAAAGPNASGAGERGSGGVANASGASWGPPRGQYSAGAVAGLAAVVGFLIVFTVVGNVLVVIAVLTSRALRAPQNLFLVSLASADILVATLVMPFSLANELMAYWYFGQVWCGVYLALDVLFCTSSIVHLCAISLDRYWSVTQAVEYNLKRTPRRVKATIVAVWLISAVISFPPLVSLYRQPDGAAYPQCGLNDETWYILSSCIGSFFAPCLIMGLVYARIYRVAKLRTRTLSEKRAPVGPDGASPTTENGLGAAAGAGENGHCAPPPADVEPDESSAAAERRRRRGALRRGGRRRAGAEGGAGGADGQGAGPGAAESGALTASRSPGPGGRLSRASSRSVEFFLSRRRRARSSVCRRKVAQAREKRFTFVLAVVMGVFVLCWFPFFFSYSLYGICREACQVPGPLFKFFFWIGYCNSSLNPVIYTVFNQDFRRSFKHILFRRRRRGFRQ

[8] = inhibitors of larval lipid processing in zebrafish, primary screen, whole organism, PED6 fluorescence, gall bladder and intestine (AID 686;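 active means a full or partial loss of lipid-probe fluorescence in the fish gall bladder, intestine or both, judged by eye; inactive means no fluorescence loss, or compound toxic to the fish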;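 further: larvae 5 to 7 days old with five fish per well; signal comes from phospholipase A2 cleavage of quenched PED6 carried via bile; overnight exposure to compound and PED6 before scoring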); details: Zebrafish larvae PED6 lipid processing, fluorescence scoring; screened at 20 µM (by protocol)
Method in brief: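 system = live zebrafish larvae aged 5-7 days, whole organism | probe or stimulus = ingested quenched lipid PED6 at 100 nM | doses = 20 µM single dose | timing = overnight exposure | detection = fluorescence microscopy with visual scoring of gall bladder and intestine | read-out = visual per-well fluorescence inhibition score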

[9] = loss of swimming-algae plug formation – whole organism, Chlamydomonas reinhardtii, WT vs cilia-less mutant, absorbance, 96-well, primary screen (AID 463189); details: Chlamydomonas reinhardtii gravitaxis, OD600 absorbance, 2 days; at 10 µM; stronger effect = higher value;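 further: 0% = wild type cc124 cells in DMSO and 100% = ciliumless bld1 mutant cells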
[10] = measured here: cell density z-score
[11] = measured here: nuclear c-Myc green intensity z-score
[12] = measured here: nuclear pErk red intensity z-score, stronger effect = higher value

Row | Compound | cell count [1] | inhibition [1] | inhibition [2] | nuclei count [2] [%] | z-score [3, 10] | z-score [3, 11] | z-score [3, 12] | inhibition [4] | fluorescence slope [5] | NADPH fluorescence slope [6] | slope [7] | outcome [8] | inhibition [9]
1 | O=C1OC(Nc2ccc(Br)cn2)c2ccccc21 (centres undefined) | 388 | 2.6% (inactive) | 47.2% (inactive) | 94.3 | -0.833 | -0.569 | 0.497 | -8.27% (inactive) | -0.44 (inactive) | -1.7e-06 (inactive) | 0.00494 (inactive) | inactive | -9.02% (inactive)
2 | c1cc(-c2nnc3sc(C4CCCCC4)nn23)ccn1 | 660 | -3% (inactive) | -26.6% (inactive) | 150 | 0.217 | -0.0752 | 0.0462 | -7.86% (inactive) | -0.419 (inactive) | -0.00016 (inactive) | 0.00483 (inactive) | inactive | 70.8% (active)
3 | COc1ccc(/C=C/C2=NC(=C\N(C)C)/C(=O)O2)cc1 | 558 | 0.1% (inactive) | -26.3% (inactive) | 155 | -0.557 | 0.899 | -1.61 | 5.26% (inactive) | -0.303 (inactive) | 4.9e-06 (inactive) | 0.00517 (inactive) | inactive | -3.9% (inactive)
4 | CCN(CC)c1ccc2cc(C(=O)Nc3ccccn3)c(=O)oc2c1 | 384 | -12% (inactive) | 0.4% (inactive) | 80.2 | -0.204 | 0.482 | 0.701 | -2.07% (inactive) | -0.433 (inactive) | -2.6e-05 (inactive) | 0 (inactive) | inactive | 20.3% (inactive)
5 | COc1ccc(/C(O)=C2\C(=O)C(=O)N(CCN3CCOCC3)C2c2ccccc2OC)cc1 (centres undefined) | 562 | -10.5% (inactive) | -38.1% (inactive) | 164 | 1.03 | -1.74 | 0.476 | -7.86% (inactive) | -0.486 (inactive) | -2.2e-05 (inactive) | 0.00695 (inactive) | inactive | -2.72% (inactive)
6 | CCOC(=O)C(NC=O)(NC(C)(C)C)C(=O)OCC | 520 | -16.1% (inactive) | -227% (inactive) | 188 | -0.692 | 0.27 | 0.909 | -8.95% (inactive) | -0.493 (inactive) | -5.5e-05 (inactive) | 0.00503 (inactive) | inactive | -1.22% (inactive)
7 | O=S(=O)(O)c1nc2ccccc2n1Cc1ccc(Cl)cc1Cl | 405 | -4.7% (inactive) | -102% (inactive) | 149 | -0.945 | 0.195 | -1.66 | 20.8% (inactive) | -0.337 (inactive) | -1.5e-05 (inactive) | 0.00557 (inactive) | inactive | 27.2% (inactive)
8 | CCCCNC(=O)N(C)c1nncnc1C(=O)NC | 491 | -10.8% (inactive) | -190% (inactive) | 191 | 0.256 | -0.788 | 0.32 | -7.28% (inactive) | -0.37 (inactive) | -2.2e-05 (inactive) | 0.00552 (inactive) | inactive | -1.96% (inactive)
9 | Cc1c(-c2cccs2)[n+](=O)c2c(n1[O-])CCCC2 | 431 | -16.7% (inactive) | -128% (inactive) | 164 | 1.59 | -0.562 | -0.0919 | 15% (inactive) | -0.419 (inactive) | -1.1e-05 (inactive) | 0.0072 (inactive) | inactive | 15.1% (inactive)
10 | CCOC(=O)c1[nH]c2cc3c(cc2c1NC(=O)CN1CCC(C)CC1)OCO3 | 554 | -1.1% (inactive) | -6.5% (inactive) | 155 | -0.767 | 1.52 | -0.0577 | 1.6e-07% (inactive) | -0.27 (inactive) | 6.7e-06 (inactive) | 0.00467 (inactive) | inactive | -6.78% (inactive)
11 | CC1(C)Cc2nc(N)c(C(=O)NCCO)cc2CO1 | 668 | -10.5% (inactive) | 15.2% (inactive) | 184 | -0.73 | 0.225 | 0.421 | -3.98% (inactive) | -0.476 (inactive) | -3e-05 (inactive) | 0.00417 (inactive) | inactive | 6.5% (inactive)
12 | CCOC(=O)CSc1nc(N)c(C#N)c(-c2ccc(OC)cc2)c1C#N | 475 | 1.6% (inactive) | -88.5% (inactive) | 127 | 0.441 | 1.58 | 1.28 | 24.7% (inactive) | -0.52 (inactive) | -3.8e-05 (inactive) | 0.00551 (inactive) | inactive | -7.05% (inactive)
13 | COC(=O)/C(=C1/Oc2cc(C)oc(=O)c2S1)C(F)(F)F | 330 | -2.4% (inactive) | -59.5% (inactive) | 177 | 1.64 | 0.462 | 0.469 | 28% (inactive) | -0.427 (inactive) | -0.000106 (inactive) | 0.0045 (inactive) | inactive | 5.01% (inactive)
